Bioassay records: PubChem BioAssay, several laboratories
Rad51 HR inh: Rad51 (human) homologous recombination inhibition. Q06609. inhibition, % at 10 µM. AID 1385. 200,000 compounds, 0.085% hits. hRad51 DNA strand exchange, fluorescence dequenching;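 active = inhibition above 40% at the single screening dose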;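 also: 0% = DMSO control wells and 100% = blanks with heterologous ssDNA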
Target sequence (Q06609 whole entry, looked up): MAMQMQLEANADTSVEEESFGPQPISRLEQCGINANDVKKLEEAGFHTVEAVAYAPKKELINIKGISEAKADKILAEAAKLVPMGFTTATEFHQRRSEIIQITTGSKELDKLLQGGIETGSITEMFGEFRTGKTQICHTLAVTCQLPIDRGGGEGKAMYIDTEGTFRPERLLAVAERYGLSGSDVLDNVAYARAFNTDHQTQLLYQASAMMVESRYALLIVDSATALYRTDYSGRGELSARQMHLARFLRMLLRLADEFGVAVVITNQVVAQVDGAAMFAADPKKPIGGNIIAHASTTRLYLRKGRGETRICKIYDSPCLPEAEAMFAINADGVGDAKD
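Test system: preformed human Rad51 ssDNA filaments; also added: Donor/quencher-labelled 47-bp dsDNA substrate; doses: 10 µM final, single point; times: 37 °C 15-min filament assembly, 30-min compound preincubation, 15-min exchange; detection: FRET fluorescence dequenching, excitation 485 nm, emission 520 nm; read-out basis: Fluorescence-based percent inhibition, control- and blank-normalised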
CHT allo act: allosterically activates the human high affinity choline transporter; B-score at 10 µM; 310,000 compounds, 0.49% hits; CHT-expressing cells, membrane potential dye, choline EC20; hits give high values; LV-AA mutant CHT in HEK293 cells;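 active = initial fluorescence not abnormally high and integrated response B-score, plate-corrected, over 3 SD above library mean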
CHT block: inhibitors of human choline transporter CHT. Q9GZV3. CHT-expressing cells, membrane potential dye, choline response; hits give low values. B-score at 10 µM. 310,000 compounds, 0.86% hits;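 active = B-score over 3 SD under the library average, and starting fluorescence ratio not unusually high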;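 also: choline stimulus applied at its EC90 after an EC20 pre-addition; B-score computed on integrated fluorescence ratio after choline addition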
Cl transport mod: modulators of human KCC2 chloride dependent transport; KCC2 cells, thallium flux FluoZin-2 fluorescence; B-score of Tl+ flux slope (higher = more flux/activation; lower = inhibition) at 10 µM; 190,000 compounds, 2.2% hits;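 active = thallium flux slope and its plate-corrected score both differing from the plate sample mean at a set confidence after two filtering rounds, in either direction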;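 also: slope of fluorescence scaled to starting intensity during 10 to 20 s after thallium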
CHT inh conf: human CHT inhibition, confirmatory screen; shares compounds with CHT block; 2,400 compounds, 70% hits; CHT activity remaining % of control (hits give low values), % at 10 µM; AID 493221; CHT-expressing cells, choline membrane potential dye; LV-to-AA substituted CHT, HEK293 cells;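 active = choline transporter activity left, mean of duplicates at 10 µM, below buffer-only control mean minus 3 SD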;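 also: depolarization triggered by choline at its EC90 following an EC20 pre-addition; 0% = hemicholinium-3 full block and 100% = buffer-only control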
HEK293 MPD ctr: CHT inhibitor counter-screen hit in parental HEK293 cells; shares compounds with CHT block; membrane potential ratio readout (active if shifted either direction beyond buffer ±3SD; no single direction) at 10 µM; 2,400 compounds, 4% hits; membrane potential dye, choline response; active = decrease or increase beyond buffer ±3SD;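 also: parental cells lack the transporter so any hit is non-specific; ratio is peak minus trough fluorescence over baseline after EC90 choline challenge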
An asterisk follows results filed as active; i = inactive; nt = no result shown. A selection: hits, their analogues and other compounds. The true share with any hit is near 2.6%.

SMILES | Rad51 HR inh | CHT allo act | CHT block | Cl transport mod | CHT inh conf | HEK293 MPD ctr
COc1cccc(NC(=O)c2cc3ccccc3o/c2=N\O)c1 | nt | i | -6.3* | nt | i | i
COc1ccccc1NC(=O)C1CCCN(c2ncnc3c2nc2n3CCCCC2)C1 (stereo unspecified) | nt | i | -6.8* | nt | 5.7%* | i
O=C1c2cccnc2C(=O)N1Cc1ccc(S(=O)(=O)N2CCOc3ccc(Cl)cc32)cc1 | nt | i | -5.1* | nt | i | i
CCCCCCCCCCCCCCCC[N+](C)(C)CC | nt | i | i | nt | nt | nt
CC(C)CCN1CC(=O)N2[C@@H](Cc3c([nH]c4ccccc34)C2(C)C)C1=O | nt | i | i | nt | nt | nt
Cc1cc(CN2CCCC(CNC(=O)c3ccc(F)cc3)C2)cc(C)c1O (stereo unspecified) | -25 | i | i | -0.12 | nt | nt
COc1ccc(N2CCN(C(=O)COc3ncnc4ccccc34)CC2)cc1 | 24 | i | i | -0.3 | nt | nt
Cc1cc(=O)[nH]c(SCC(=O)Nc2ccc(F)cc2)c1C#N | 1 | i | -10* | 0.008 | 62%* | i
COc1cccc(CN2CC(C(=O)N3CCN(c4ccc(Cl)cc4)CC3)CCC2=O)c1 (stereo unspecified) | nt | i | i | nt | nt | nt
Cc1ccc(C)c(NS(=O)(=O)c2ccc3[nH]c(=O)oc3c2)c1 | 13 | i | i | -0.7 | nt | nt
C=CCc1ccc(O)c(-c2ccc(O)c(CC=C)c2)c1 | 8 | i | -7* | 0.33 | 62%* | i
CC(NC(=O)c1cccc(S(=O)(=O)N2CCN(C)CC2)c1)C1CC2CCC1C2 (stereo unspecified) | -12 | i | -5.4* | -1 | 23%* | i
CCOC(=O)c1cc2c(s1)-c1c(C)cccc1OC2 | 10 | i | -6.8* | 1.4 | 68%* | i
COc1ccc2c(c1)O[C@H](c1ccc3c(c1)OCO3)[C@@H](O)C2=O | -10 | i | i | -0.042 | nt | nt
CCOC(=O)c1c(C)n(C)c2ccc(O)c(CN3CCC(C)CC3)c12 | -1 | i | -14* | -0.24 | 20%* | 4.2*
COCCNC(=O)c1cc(-c2ccccc2)n(Cc2cc(C)no2)n1 | nt | i | i | nt | nt | nt
CSc1ccc(S(=O)(=O)N2CCC(C(=O)N3CCc4ccccc4C3)CC2)cc1 | nt | i | -14* | nt | 59%* | i
CCOC(=O)c1cnc2c(C)cc(Cl)cc2c1N1CCN(C)CC1 | nt | i | -6.4* | nt | 34%* | i
Cc1ccc(S(=O)(=O)n2c(=O)oc3ccccc32)cc1 | 3 | i | i | 1.6 | nt | nt
CC(=O)c1cccc(-n2c(CCC(=O)O)ccc2-c2ccc(C)cc2)c1 | nt | i | i | nt | nt | nt
Cc1nn(Cc2ccc(F)cc2)c(Cl)c1/C=N/NC(=O)c1ccccc1 | -27 | i | i | 0.18 | nt | nt
O=C(COc1ccccc1/C=C1\SC(=O)NC1=O)Nc1ccccc1 | 8 | i | -5.7* | -4.5* | 51%* | i
COc1ccc(-c2[nH]ncc2CN2CCC(OCc3cccnc3)CC2)c(F)c1 | -13 | i | i | -1.6 | nt | nt
CN1CCN(c2ccccc2NC(=O)c2ccc(-c3ccccc3)cc2)CC1 | -17 | i | i | -2.4 | nt | nt
Clc1cccc(Cl)c1CNC1CCCC1 | -12 | i | -5.5* | 0.76 | 11%* | -10*
SMILES | Rad51 HR inh | CHT allo act | CHT block | Cl transport mod | CHT inh conf | HEK293 MPD ctr
CCCc1nnc(NC(=O)c2cn(CC)c3cc(N4CCN(C)CC4)c(F)cc3c2=O)s1 | nt | i | -5.2* | -0.016 | i | i
COC(=O)CSc1nnc(-c2ccc(NS(=O)(=O)c3ccccc3)cc2)o1 | 0 | i | -5.9* | -0.12 | 39%* | i
CN1CCN(CCNC(=O)c2ccc3nc(-c4ccc(F)cc4)c(-c4ccc(F)cc4)nc3c2)CC1 | nt | i | -12* | nt | 8.4%* | i
CCOC(=O)N1CCN(C(=O)c2ccc3nc(SCc4ccc(F)cc4)n(C)c3c2)CC1 | nt | i | -4.9* | -0.79 | i | i
CCOc1ccc(CCN2C(=O)c3ccc(C(=O)O)cc3C2=O)cc1OCC | nt | i | i | nt | nt | nt
Cc1nn(-c2ccccc2)nc1C(=O)NN | -3 | i | i | nt | nt | nt
Nc1cc(N)nc(SCC(=O)Nc2ccc3c(c2)OCO3)n1 | nt | i | i | nt | nt | nt
Cc1ccc(N2CC(C(=O)Nc3ncc([N+](=O)[O-])s3)CC2=O)cc1 (stereo unspecified) | nt | i | -5* | nt | 50%* | i
CC(C)Cn1c(N)c(C(=O)COC(=O)c2ccccc2Cl)c(=O)n(C)c1=O | 4 | i | -10* | 1.3 | i | i
CN(NS(=O)(=O)c1ccccc1)c1nc2ccccc2nc1C(F)(F)F | -1 | i | i | 1.5 | nt | nt
O=C(NCc1ccc(N2CCCC2=O)cc1)c1ccc(F)cc1 | -6 | i | i | -0.31 | nt | nt
COc1cccc(CNc2ccc(N3CCC(C)CC3)cc2)c1OC | -6 | i | -5.4* | -1.3 | 54%* | i
O=C(On1c(-c2ccccc2)nc2ccccc2c1=O)c1ccco1 | 3 | i | -9.7* | -2.2 | 57%* | i
O=C(CCc1nnc(Cc2ccc(-c3ccccc3)cc2)o1)N1CCCC1 | -28 | i | -5.4* | -1.4 | 46%* | i
Cc1ccc(-c2cc(-c3ccccc3)[nH]c(=S)c2C#N)cc1 | -3 | i | i | nt | nt | nt
COCCNc1c2c(nc3c(-c4ccccc4)c(C)nn13)CCCC2 | nt | i | -9* | 0.81 | 66%* | i
COc1ccccc1NC(=S)NCCN1CCOCC1 | nt | i | -8.3* | 0.53 | i | i
CCn1cc(/C=C(\NC(=O)c2ccccc2OC)C(=O)NCCCn2ccnc2)c2ccccc21 | nt | i | i | nt | nt | nt
c1ccc(Nc2nc(N3CCCC3)nc(N3CCCC3)n2)cc1 | 3 | i | i | 1 | nt | nt
OCC1CCCCN1C(=S)Nc1cccc(Cl)c1 (stereo unspecified) | 13 | i | i | -0.1 | nt | nt
COCCCN=C1NN=C(c2cc(C)n(-c3ccccc3)c2C)CS1 | nt | i | i | 1.3 | nt | nt
CN1C(=O)CC(c2ccccc2)CC1=O | nt | i | -13* | nt | i | i
FC(F)(F)c1ccccc1-n1c(-c2ccco2)n[nH]c1=S | nt | i | i | nt | nt | nt
Fc1ccc(-c2nnc(SCc3ncc(-c4ccccc4)o3)n2CC2CCCO2)cc1 (stereo unspecified) | 5 | i | -5.9* | nt | i | i
N#Cc1ccccc1Sc1ccccc1C(=O)N1CCOCC1 | 7 | i | i | nt | nt | nt
CC(OC(=O)CCc1nc2ccccc2c(=O)[nH]1)C(=O)c1ccc(C(C)(C)C)cc1 (stereo unspecified) | 7 | i | i | 0.048 | nt | nt
CC(C)c1ccc(NC(=O)CSc2nc(=O)n(CCCN3CCOCC3)c3c2CCC3)cc1 | nt | i | -4.9* | nt | 38%* | i
